High-throughput results as filed in PubChem BioAssay.
An excerpt weighted towards active compounds, which were near 1.9% of everything screened.
MT1-MMP act inh = inhibitors of human MT1-MMP activation. P50281. HT1080 RFP-PRO-GFP cells, GFP/RFP ratio fluorescence, overnight; percent of plate control window, DMSO zero. GFP/RFP ratio change, % at 20 µM. 360,000 tested, 0.061% active. AID 651647;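 active means GFP/RFP ratio change of at least 30% with cell ATP level not reduced by more than half and red fluorescence within 50% of control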
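Assay system: HT1080 cells carrying an RFP-PRO-GFP reporter | Dosing: Single dose of 20 µM compound, 1% DMSO final | Incubation: Cells overnight before dosing, compound overnight, 37 °C, 5% CO2 | Evaluation: GFP/RFP fluorescence ratio | Control set: DMSO and RFP-L50D-GFP cell wells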
NR2E3 ag-1 = agonists of human nuclear receptor NR2E3; 320,000 tested, 0.12% active; inhibition of corepressor binding, % at 4.78 µM; Q9Y5X4; GST-NR2E3/biotin-RetCOR TR-FRET, 1536-well;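 active means percent inhibition above the cutoff of mean plus 3 SD of all tested compounds, set per screening campaign, cut at about 20% in these data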;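 further: 0% = DMSO wells and 100% = biotin wells as full block of FRET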
Target sequence (Q9Y5X4 whole entry, looked up): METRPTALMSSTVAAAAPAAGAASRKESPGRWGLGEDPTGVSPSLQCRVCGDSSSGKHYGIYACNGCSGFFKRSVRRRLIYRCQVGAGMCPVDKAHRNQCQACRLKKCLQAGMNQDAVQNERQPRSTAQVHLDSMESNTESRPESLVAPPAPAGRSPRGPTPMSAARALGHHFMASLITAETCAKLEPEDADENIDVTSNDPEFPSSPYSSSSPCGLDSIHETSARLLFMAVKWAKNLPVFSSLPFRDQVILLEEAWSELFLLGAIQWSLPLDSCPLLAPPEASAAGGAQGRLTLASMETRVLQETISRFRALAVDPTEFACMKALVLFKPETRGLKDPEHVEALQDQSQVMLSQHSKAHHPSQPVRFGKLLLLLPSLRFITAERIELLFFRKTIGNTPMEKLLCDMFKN
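Assay system: NR2E3–RetCOR corepressor complex. Quantity: 1.35 nM GST-NR2E3. Buffer or medium: pH 7.5 Tris-based buffer. Reagent: biotinylated RetCOR corepressor at 7 nM final. Schedule: 5 h at 4 °C. Detection: TR-FRET, emission read at 617 and 671 nm. Replicates: one well per compound, singlicate testing.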
Rev-erbA mod = Rev-erb alpha (human) modulation. AID 1259318. activity, % at 10 µM. 370,000 tested, 0.79% active. Rev-erbα–FITC-DNA binding, fluorescence polarization, 90 min. P20393;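 active means activity above about 14%, limit read from the data; passing the limit was not always enough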;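 further: 0% = DMSO wells with 35 nM protein and 100% = DMSO wells with 750 nM protein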
NR2E3 ag-2 = human photoreceptor-specific nuclear receptor agonism. inhibition of corepressor binding, % at 3.98 µM. Q9Y5X4. CHO-S Gal4-NCOR/VP16-NR2E3 two-hybrid, luciferase. 360,000 tested, 0.35% active;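 active means inhibition above the mean of all tested compounds plus 3 SD, cut at about 70% in these data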;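 further: 0% = DMSO with NR2E3 transfected cells and 100% = cells lacking NR2E3 construct; higher means lower luciferase signal from less NR2E3 corepressor binding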
PG9 binder = PG9 antibody binding by small molecule; 360,000 tested, 0.43% active; inhibition, % at 6.7 µM; TR-FRET gp120-PG9 antibody binding; in the data active means inhibition above about 8.5%
SKN-1 inh = blocks SKN-1 activity in C. elegans. inhibition, % at 21.8 µM. 360,000 tested, 0.49% active. C. elegans VP596 Pgst-4::GFP/RFP ratio, acrylamide-induced, 24 h;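 active means interference check ratio from 0.5 to 1.5 plus GFP to RFP signal ratio inhibition reaching or exceeding a fixed threshold, cut at about 30% in these data, passing the limit was not always enough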
The depositor's hits bear a star; . = no result shown.

SMILES	MT1-MMP act inh	NR2E3 ag-1	Rev-erbA mod	NR2E3 ag-2	PG9 binder	SKN-1 inh
O=c1ccsc2ccccc12	-2	.	2	12	-1	5
CCC(=O)c1cn(CC(=O)Nc2ccccc2F)c2ccccc12	0	2	5	19	-2	17
O=C(Nc1ccccc1)O/N=C/c1ccc(F)cc1	2	1	-1	-104	-1	37*
COc1c(C(=O)Nc2nccs2)ccc2ccccc12	1	0	1	-145	2	55*
Cc1ccc(C)c(NC(=O)/C(C#N)=C/c2ccc[nH]2)c1	2	1	7	12	-2	37*
CCOC(=O)C(C)On1c(-c2ccc(Cl)cc2)nc2ccc([N+](=O)[O-])cc21 (stereo not given)	-9	3	-1	-128	-1	41*
c1ccc(CN2CCN(c3ncnc4sccc34)CC2)cc1	.	.	3	.	.	.
O=C(NCC1CCN(C(=O)C(=O)c2cc3ccccc3o2)CC1)c1ccc2c(c1)OCCCO2	.	.	-5	.	-2	.
COC(=O)[C@]12C[C@H](CC(=O)N3CCCCC3)C(=O)N(CCc3ccc(OC)c(OC)c3)C1=C[C@H](C(C)(C)C)O[C@@H]2C	.	.	-2	.	.	.
CCN(c1ccccc1)S(=O)(=O)c1ccc(C(=O)Nc2nnc(COC)o2)cc1	-1	4	-5	20	0	12
O=[N+]([O-])c1ccc2nc(-c3ccc(Cl)cc3)n(OCc3ccccc3)c2c1	3	-3	5	-154	-1	41*
Cc1noc(C)c1C(=O)Nc1nc(-c2cc(F)ccc2F)cs1	7	.	19	-76	7	-7
O=C(Cc1c[nH]c2ccccc12)Nc1ccc(Nc2ccncc2)cc1	.	.	-1	.	-1	.
Cc1ccc(S(=O)(=O)/N=C2/C=C(Sc3ncn[nH]3)C(=O)c3ccccc32)cc1	-105	7	.	106*	.	2
COc1ccc(-c2ccc(SCC(=O)NC3CCCCC3)nn2)cc1	1	-2	-1	-57	-2	17
NCc1ccc(OCCCN2CCC(C(O)(C3=CCCC3)c3ccccc3)CC2)cc1 (stereo not given)	.	.	-1	.	-1	.
COc1ccc(S(=O)(=O)N2CCCCCC2)cc1C(=O)Nc1cc(C)ccn1	-7	3	2	1	2	0
N/C(=N\OC(=O)Cc1cccs1)c1ccc(Br)cc1	1	-2	1	-17	-1	61*
CCOC(=O)c1ccc(Nc2nnc(C(C)(C)C)c(=O)[nH]2)cc1	.	-2	0	1	-3	37*
COC(=O)c1cc(NC(=O)CN(c2ccc3c(c2)OCO3)S(C)(=O)=O)ccc1Cl	-2	4	-1	17	1	36*
N#C/C(=C/c1ccco1)c1nc2ccccc2s1	-12	0	-1	-117	-2	86*
NC1CCCCC1N=Cc1c(O)n(CCc2ccc(F)cc2)c(=O)[nH]c1=O (stereo not given)	3	.	0	-1	1	-12
C#CCNC(=O)C[C@H]1C[C@@]2(C(=O)OCC)CCCC3=C2N(CCC3)C1=O	.	.	2	.	.	.
COc1ccc(C(=O)NCc2cccc(Cl)c2)cc1S(=O)(=O)N1CCOCC1	2	2	-9	0	1	3
N/C(=N\OC(=O)c1cccc(Cl)c1)c1cccnc1	-5	-2	4	-84	1	42*
SMILES	MT1-MMP act inh	NR2E3 ag-1	Rev-erbA mod	NR2E3 ag-2	PG9 binder	SKN-1 inh
Fc1ccc(OCc2nc(-c3cccs3)no2)cc1	3	2	.	-86	0	39*
Nc1sccc1C(=O)NC1CC1	-6	.	2	.	-3	45
CSc1nn(CCC#N)c(=O)[nH]c1=O	.	.	6	.	1	.
Cc1oncc1-c1csc(-c2ccccc2Cl)n1	0	12	-7	-30	1	45*
N/C(=N\OC(=O)COc1ccc(Cl)cc1)c1cccnc1	4	2	5	-70	-2	37*
O=C(Nc1ccccc1Cl)c1cc(C2CCCN(C(=O)OCCF)C2)on1 (stereo not given)	0	.	-2	-50	2	37*
CCCCc1c(-c2ccccc2OC)ncn1Cc1ccc([N+](=O)[O-])cc1	.	.	3	.	-1	.
COc1ccc(CCn2c(SCC(=O)Nc3cc(C)on3)nc3ccccc3c2=O)cc1OC	7	-2	-3	-9	0	13
FC(F)(F)c1cc(Cl)c2nc(-c3ccccc3)cn2c1	1	-5	1	-165	-2	41*
CCCn1c(SCC(=O)c2ccc3c(c2)OCCO3)n[nH]c1=O	1	15	4	-20	-1	43*
Nc1cc(S(=O)(=O)Nc2ccccc2Cl)ccc1N1CCOCC1	7	0	4	-17	1	6
CCCCCCCCOc1ccc(C2OC34CCCCC3C(C#N)(C#N)C2(C#N)C(=N)O4)cc1 (stereo not given)	-34	-3	.	-40	.	47*
O=C(c1ccc(Cl)cc1)c1cc([N+](=O)[O-])ccc1N1CCOCC1	6	-3	-3	-8	-1	67*
Cc1ccc(Cc2c(C3CCCCC3)nc3c4ccccc4ccn23)cc1	-16	.	4	-14	0	12
O=C(C1CCN(S(=O)(=O)c2c(Cl)cccc2Cl)CC1)N1CCCC1	1	.	-4	2	-1	35*
CCCSc1ccc2nc(-c3ccccc3)cn2c1	1	-3	-2	-97	1	50*
Clc1ccc(-c2cnc3ccccc3n2)cc1	5	5	3	-106	0	42*
CO[C@H]1O[C@H](CO)[C@H](O[C@@H]2OC(C(=O)O)[C@@H](O[C@H]3O[C@H](COS(=O)(=O)O)[C@H](O[C@@H]4OC(C(=O)O)[C@@H](O[C@H]5O[C@H](CO)[C@H](O[C@@H]6OC(C(=O)O)[C@@H](O[C@H]7O[C@H](COS(=O)(=O)O)[C@H](O[C@@H]8OC(C(=O)O)=C[C@H](O)C8OS(=O)(=O)O)[C@H](O)[C@H]7NC(C)=O)[C@H](O)[C@H]6O)[C@H](O)[C@H]5NC(C)=O)[C@H](O)[C@H]4O)[C@H](O)[C@H]3NC(C)=O)[C@H](O)[C@H]2O)[C@H](O)[C@H]1NC(C)=O (stereo not given in full)	.	.	-4	.	.	.
Cc1cc(C)c(C#N)c(SCC(=O)Nc2cc(C)on2)n1	5	.	6	-64	0	2
Cc1nn(-c2ccccc2)c(Cl)c1/C=C/C(=O)c1ccccc1	-11	-2	.	-34	.	31*
CC1=CS/C(=C(/C#N)C(=O)NCc2ccco2)N1c1ccccc1	2	5	-8	-21	3	-4
Cc1cccc(-c2cccc3c4c([nH]c23)[C@@H]2C[C@H](N(C)C(=O)Nc3ccccc3C)[C@H]([C@H](C)O)CN2CC4)c1	.	.	-4	.	.	.
Cc1cccc(NC(=O)Nc2nc3ncccn3c2-c2ccc(F)cc2)c1	.	.	5	.	.	.
O=C(NCC(=O)N1CCOCC1)c1ccc(Cl)c(Cl)c1	1	.	-5	-31	-3	37*
N#Cc1ccc(S(=O)(=O)N2CCCc3nc(-c4ccc(F)cc4)ccc32)cc1	.	.	1	.	-2	.
CCCN1C2CCCC1CC(NC(=O)c1ccc(F)cc1)C2 (stereo not given)	0	2	-3	-18	-1	56*
